Rows were chosen to be rich in hits. Some 2.1% of all compounds tested hit in one or more screens of this group.
STAT3 blocker – inhibitors of IL-6 induced STAT3 signaling | U3A cells, IL-6 STAT3-luciferase reporter, luminescence; host cell line lacks STAT1 | inhibition, % at 5.5 µM | 0.89% of 190,000 active;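 active = inhibition above the mean inhibition across all screened compounds plus 3 SD, cut at about 44% in these data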;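 note: 0% = DMSO only wells and 100% = 100 µM nifuroxazide control wells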
L929 necroptosis – L929 zVAD cell death inhibition. L929 zVAD necroptosis rescue, ATP luminescence, 24 h; with zVAD 60 µM. viability rescue, % at 10 µM. 0.38% of 220,000 active. AID 1377;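 active = activation, scaled between plate controls, above about 75%, limit read from the data; inactive = activation under that limit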;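 note: 0% = zVAD with DMSO and 100% = DMSO alone without zVAD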
STAT1 blocker – reduces IFN-gamma driven STAT1 reporter signal; NIH 3T3 STAT1-luciferase reporter, luminescence; inhibition, % at 5.5 µM; 0.35% of 200,000 active;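 active = inhibition above a set limit, the mean inhibition across all tested compounds plus 3 SD, cut at about 34% in these data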;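 note: 0% = IFN-gamma with DMSO and 100% = IFN-gamma with 300 µM nifuroxazide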
TNF death inh – TNF-alpha cell death inhibition in Jurkat FADD-/- cells. Jurkat FADD-/- TNF necroptosis rescue, ATP luminescence, 24 h; 0 = TNF only, 100 = no-TNF cells. AID 463075. activation (protection from cell death), % at 10 µM. 0.068% of 220,000 active;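 active = activation, meaning protection from cell death, of at least 50% relative to plate controls; inactive = activation below 50%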;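 note: necroptosis triggered by 40 ng/mL TNF-alpha added together with compound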
STAT3 act – STAT3 signaling activation | U3A cells, IL-6 STAT3-luciferase reporter, luminescence; 100% = signal with IL-6 EC80 alone | activation (% of control), % at 5.6 µM | 0.91% of 190,000 active | AID 871;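 active = activation above the screen-wide mean of compound activation plus 3 SD, cut at about 130% in these data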;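 note: 0% = background luminescence of wells with medium and substrate only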
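Test system: STAT3-luciferase reporter U3A cells; Detection: reporter luminescence signal; Times: 1 h compound pre-exposure, 6 h IL-6 stimulation, 37 °C; Benchmarks: IL-6-only high control; Also added: IL-6 stimulus at 33 ng/mL final.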
zVAD necrop conf – confirmed blocker of zVAD induced death in L929 cells | AID 463117 | L929 zVAD-induced necroptosis rescue, ATP luminescence, 24 h | shares compounds with L929 necroptosis | 16% of 760 active | activation (protection from necroptosis), % at 10 µM;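 active = mean protection from necroptosis of at least 50% over duplicate tests; inactive = mean protection below 50%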;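 note: 0% = cells with zVAD alone and 100% = vehicle cells without zVAD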
* marks the source's active call; other numbers are inactive results; / = no result shown.

SMILES	STAT3 blocker	L929 necroptosis	STAT1 blocker	TNF death inh	STAT3 act	zVAD necrop conf
CN1CCN(C(=O)CSc2ccc(Cl)cc2)CC1	5	2	-10	1	97	/
COc1cc(/C=N/Nc2nc3ccccc3[nH]2)ccc1O	8	79*	-16	36	96	47
CCOC(=O)CNC(c1ccccc1)c1cc(Br)ccc1NC(C)=O (centres undefined)	-1	-1	6	2	104	/
O=C(Nc1nc(-c2ccccn2)cs1)c1ccc(Cl)s1	-10	52	0	-18	108	/
CCC(C)C(NC(N)=O)C(=O)Nc1ccc(C(=O)OC)cc1 (centres undefined)	17	78*	6	1	91	4
CN(c1nc2ccccc2n2c(C3CC3)nnc12)S(=O)(=O)c1ccccc1	/	0	/	0	/	/
COc1ccc2nc(NC(=O)CCc3cc(OC)c(OC)c(OC)c3)sc2c1	10	88*	0	6	98	4
CC(NC(=O)C1CCC(CNc2c(N3CCCCC3)c(=O)c2=O)CC1)c1ccccc1 (centres undefined)	/	1	/	1	/	/
Cc1ccc2c(CC(=O)N3CCOCC3)coc2c1	16	2	-10	1	93	/
Cc1ccc2nc(-c3ccncc3)cc(-c3ccccc3)c2c1	-1	0	10	-9	111	/
COCC(=O)n1nc(-c2ccccc2)nc1NCc1ccccc1	-5	86*	-40	5	104	1
O=C(NCCCn1ccnc1)c1cc(-c2cccs2)on1	-26	76*	-51	-9	123	4
CC(=O)Nc1ccc(NC(=O)CSc2nnc(C)c(=O)[nH]2)cc1	-10	2	-1	1	108	/
Cn1c(=O)c2[nH]c(N3CCN(c4ccccn4)CC3)nc2n(C)c1=O	16	75*	3	3	90	2
CCC(=O)Nc1ccc(C(=O)NNC(=O)COc2cc(C)ccc2C)cc1	-8	85*	-12	1	103	45
CCC(=O)Nc1nc2c(OC)ccc(OC)c2s1	7	2	-4	1	101	/
O=c1cc(/N=C/c2coc3c(ccc4ccccc43)c2=O)[nH]c(=S)[nH]1	4	2	5	0	99	/
CNc1nc(C)nc(N/N=C/c2ccccc2)n1	-7	76*	-18	16	110	1
CCOC(=O)c1sc(Nc2ccccc2Cl)nc1C	/	1	/	0	/	/
CCC(C)(C)NC(=O)CN(CC1CCCO1)C(=O)CCC(=O)Nc1nccs1 (centres undefined)	5	0	-9	-2	101	/
O=[N+]([O-])c1ncn(Cc2ccccc2Cl)n1	3	88*	2	83*	100	20
N#Cc1c(-c2ccccc2)nc(SCC(=O)Nc2ccccc2F)[nH]c1=O	17	1	2	0	89	/
O=C(Nc1ccn(Cc2c(F)c(F)cc(F)c2F)n1)c1ccc(COc2ccccc2Cl)cc1	27	2	3	-16	79	/
O=C(CCN1C(=O)c2ccccc2C1=O)N1CCN(c2ccccn2)CC1	23	4	-2	3	86	/
O=C(NCCN1C(=O)C2C3C=CC(C3)C2C1=O)Nc1ccc(Br)cc1 (centres undefined)	-3	76*	-46	1	111	2
SMILES	STAT3 blocker	L929 necroptosis	STAT1 blocker	TNF death inh	STAT3 act	zVAD necrop conf
Brc1ccc(-c2nc(-c3ccncc3)no2)o1	5	0	-38	-4	97	/
Cc1nc(-c2ccccc2)sc1-c1ccn[nH]1	29	80*	-25	10	81	40
CCCc1cc(=O)n2[nH]c(C(F)(F)F)nc2n1	-2	0	-2	0	107	/
Cc1cc(C(=O)COC(=O)c2ccc(O)cc2)c(C)n1Cc1ccco1	-12	75*	-49	-2	108	2
CCCN(CCC)CCNC(=O)c1cc2c(=O)n(C)c3ccccc3c2n1C	-6	78*	-8	5	110	33
CC(=O)Nc1cc(-c2ccc(Cl)cc2)[nH]n1	2	87*	-50	0	101	37
O=C(CSC1=NCCN1)NC12CC3CC(CC(C3)C1)C2	-2	85*	-9	-8	108	2
COC(CNC(=O)c1ccc2c(c1)ncn2-c1ccc(F)c(F)c1)OC	10	77*	-23	1	93	35
CC1(Cc2ccc3c(c2)OCO3)NC(=O)NC1=O (centres undefined)	0	102*	-4	17	101	59*
O=C(NC1CCN(Cc2ccccc2)CC1)C1CCCN(c2nnc(-n3cccc3)s2)C1 (centres undefined)	6	-1	-1	-4	94	/
CCOC(=O)c1c(NC(=O)N/N=C/c2ccc(O)c(OC)c2)sc(C(C)=O)c1C	/	78*	/	-13	/	40
CCC(=O)Nc1nc2ccc3nc(C)sc3c2s1	7	84*	-54	0	102	31
CCN1CCN(Cc2ccc(NC(=O)c3ccc(C)c(NC(=O)c4ccnnc4)c3)cc2C(F)(F)F)CC1	/	76*	/	5	/	56*
CCOC(=O)c1ccc(NC(=O)Nc2ccn(C)n2)cc1	17	86*	-9	1	89	40
COc1ccc(C2NCCc3c2[nH]c2ccccc32)cc1CN1CCc2cc(OC)c(OC)cc2C1C (centres undefined)	/	-2	/	-30	/	/
Cc1ccc(NC(=O)c2noc3c2CCCCC3)cc1	13	82*	-61	2	92	2
CCOC(=O)c1csc(NC(=O)c2cc3ccccc3o2)n1	/	2	/	-1	/	/
Cc1ccc(/C=C2/SC(=S)N(CC(=O)Nc3ncc(Cc4ccc(C)cc4)s3)C2=O)cc1	8	75*	-7	-1	97	0
O=C(CCl)N(c1ccc(Cl)cc1)c1c[nH]c2ccccc12	34	-1	23	-26	75	/
CCCCC(=O)Nc1cc2nn(-c3ccc(OC)cc3)nc2cc1C	4	0	-12	-2	102	/
CSc1sc(C(=O)NNC(C)=O)c2c1C1(CCC2)SCCS1	/	0	/	-2	/	/
Cc1[nH]nc2c1C(c1cnn(C)c1)C(C#N)=C(N)O2 (centres undefined)	6	0	-12	0	98	/
COC(=O)c1[nH]c2ccc(C)cc2c1NC(=O)Oc1ccccc1	-5	0	-11	1	112	/
CC(C)(C)NC(=S)NCCc1ccccc1	-9	1	-33	1	104	/
CCOCCCN1CC(C(=O)NCCc2ccc(C)cc2)CC1=O (centres undefined)	16	0	1	-2	92	/
Nc1ccc(C(=O)Nc2nccs2)cc1	6	81*	-31	21	97	40
CCn1c(SCc2ccc(C(=O)Nc3nccs3)cc2)nnc1-c1ccc(N)cc1	8	88*	13	17	98	71*
CCOC(=O)c1sc(NC(=O)C(C)Sc2nnc(N)s2)nc1C (centres undefined)	10	78*	-6	1	97	2
